# Reference: publication PMC7250216 (Biomedicine & pharmacotherapy = Biomedecine & …, 2020)
# Bridges are numbered along the chain shown (N, C = ends). Where no end group is shown, it is not given here.
# Experiments:
# [1] = tested on: marmoset vasopressin receptor 1a (mV1aR); assay: FLIPR Membrane Potential; type: cell-based, marmoset (Callithrix jacchus); conditions: mV1aR expressing cells
# Summary of the method: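 CHO-K1 cells stably expressing the species' V1aR were plated at 0.3 million cells/mL and grown overnight. They were loaded with FMP Blue in Locke's buffer (pH 7.4, 2.3 mM CaCl2) for 45 min at 37°C. After 60 s baseline, log concentrations of peptide were added, with all peptides run in parallel on one plate. Reads were ex 530/em 565 nm every 2 s for 200 s.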
# [2] = tested on: non-transfected CHO-K1 cells; conditions: ref 35 (Pierce et al. 2020); cited from earlier work
# [3] = tested on: untransfected CHO-K1 cells; conditions: ref 35 (Pierce et al. 2020); cited from earlier work
# [4] = tested on: membrane hyperpolarization in mV1aR-expressing CHO cells; type: cell-based, Chinese hamster
# [5] = tested on: membrane hyperpolarization in qV1aR-expressing CHO cells; type: cell-based, Chinese hamster
# [6] = tested on: membrane hyperpolarization in hV1aR-expressing CHO cells; type: cell-based, Chinese hamster
# [7] = tested on: intracellular Ca2+ mobilization in mV1aR-expressing CHO cells; type: cell-based, Chinese hamster; conditions: 1 μM final concentration
# Summary of the method: (§1)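 Stably receptor-transfected CHO-K1 cells were plated at 0.3 million cells/mL and grown overnight. They were loaded for 60 min at 37°C with 4 μM Fluo-3 AM and 0.04% pluronic acid in Locke's buffer (pH 7.4, 2.3 mM CaCl2, 0.5 mM probenecid), then washed four times. Thapsigargin (1 μM final) was given for 5 min. After 60 s baseline, peptide was added and read at ex 488/em 538 nm every 2 s for 200 s.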
# [8] = tested on: intracellular Ca2+ mobilization in qV1aR-expressing CHO cells; type: cell-based, Chinese hamster; conditions: 1 μM final concentration
# Summary of the method: as §1
# [9] = tested on: intracellular Ca2+ mobilization in hV1aR-expressing CHO cells; type: cell-based, Chinese hamster; conditions: 1 μM final concentration
# Summary of the method: as §1
molecule,measurement,setting,value
"N=C(N)NCCC[C@H](NC(=O)[C@@H]1CCCN1C(=O)[C@@H]1CSSC[C@H](N)C(=O)N[C@@H](Cc2ccc(O)cc2)C(=O)N[C@@H](Cc2ccccc2)C(=O)N[C@@H](CCC(N)=O)C(=O)N[C@@H](CC(N)=O)C(=O)N1)C(=O)NCC(N)=O [AVP, Arginine vasopressin]","shape of concentration response curve, membrane hyperpolarization",[1],U-shaped concentration response curve
same,Ca2+ mobilization,[2],did not mobilize
same,induced hyperpolarizing response,[3],absence
"CC(=O)OCOC(=O)CN(CC(=O)OCOC(C)=O)c1ccccc1OCCOc1ccccc1N(CC(=O)OCOC(C)=O)CC(=O)OCOC(C)=O [BAPTA-AM, 1,2-Bis(2-aminophenoxy)ethane-N,N,N′,N′-tetraacetic acid tetrakis (acetoxymethyl ester)]",effect of pretreatment on AVP and OT-analog induced membrane hyperpolarization,[4],blocked
same,effect of pretreatment on AVP and OT-analog induced membrane hyperpolarization,[5],blocked
same,effect of pretreatment on AVP and OT-analog induced membrane hyperpolarization,[6],blocked
Clc1ccccc1C(c1ccccc1)(c1ccccc1)n1cccn1 [TRAM-34],effect of pretreatment on AVP and OT-analog induced membrane hyperpolarization,[4],most effective inhibition
same,effect on SKA-31-induced membrane hyperpolarization,[4],inhibited
same,effect of pretreatment on AVP and OT-analog induced membrane hyperpolarization,[5],most effective inhibition
same,effect on SKA-31-induced membrane hyperpolarization,[5],inhibited
same,effect of pretreatment on AVP and OT-analog induced membrane hyperpolarization,[6],most effective inhibition
same,effect on SKA-31-induced membrane hyperpolarization,[6],inhibited
CC(C)(O)[C@H]1O[C@H]2CC[C@@]3(C)[C@@](O)(CC[C@H]4Cc5c([nH]c6ccccc56)[C@@]43C)C2=CC1=O [paxilline],effect of pretreatment on AVP and OT-analog induced membrane hyperpolarization,[4],little to no effect
same,effect on NS-1619-induced membrane hyperpolarization,[4],inhibited
same,effect on NS-1619-induced membrane hyperpolarization,[5],inhibited
same,inhibition of AVP or OT-analog induced membrane hyperpolarization,[5],15-30%
same,effect of pretreatment on AVP and OT-analog induced membrane hyperpolarization,[6],little to no effect
same,effect on NS-1619-induced membrane hyperpolarization,[6],inhibited
C/C=C(/C)C(=O)O[C@H]1C(C)=C2[C@H]([C@@H]1OC(=O)CCCCCCC)[C@@](C)(OC(C)=O)C[C@H](OC(=O)CCC)[C@@]1(O)[C@H]2OC(=O)[C@@]1(C)O [thapsigargin],effect of pretreatment on AVP and OT-analog induced membrane hyperpolarization,[4],eliminated
same,effect of pretreatment on AVP and OT-analog induced membrane hyperpolarization,[5],eliminated
same,effect of pretreatment on AVP and OT-analog induced membrane hyperpolarization,[6],eliminated
same,effect of pretreatment on AVP and OT-analog induced calcium mobilization,[7],blocked
same,effect of pretreatment on AVP and OT-analog induced calcium mobilization,[8],blocked
same,effect of pretreatment on AVP and OT-analog induced calcium mobilization,[9],blocked
"apamin: selective inhibitor of SKCa channels (CNCKAPETALCARRCQQH-NH2; disulfide 1-11, 3-15; UniProt P01500 28-45, looked up)",inhibition of AVP or OT-analog induced membrane hyperpolarization,[4],≤ 10%
same,inhibition of AVP or OT-analog induced membrane hyperpolarization,[5],≤ 10%
same,effect on AVP or Pro^8-OT-induced hyperpolarizing response,[6],did not markedly affect
same,reduction of Leu^8-OT-induced membrane hyperpolarization,[6],~ 50%
